Results of several laboratories.
Lines come from different studies, so protocols differ.
Target: Tyrosine-protein kinase receptor TYRO3 (TYRO3, Homo sapiens, UniProt Q06418)
Residues used in one study (Q06418 41-890): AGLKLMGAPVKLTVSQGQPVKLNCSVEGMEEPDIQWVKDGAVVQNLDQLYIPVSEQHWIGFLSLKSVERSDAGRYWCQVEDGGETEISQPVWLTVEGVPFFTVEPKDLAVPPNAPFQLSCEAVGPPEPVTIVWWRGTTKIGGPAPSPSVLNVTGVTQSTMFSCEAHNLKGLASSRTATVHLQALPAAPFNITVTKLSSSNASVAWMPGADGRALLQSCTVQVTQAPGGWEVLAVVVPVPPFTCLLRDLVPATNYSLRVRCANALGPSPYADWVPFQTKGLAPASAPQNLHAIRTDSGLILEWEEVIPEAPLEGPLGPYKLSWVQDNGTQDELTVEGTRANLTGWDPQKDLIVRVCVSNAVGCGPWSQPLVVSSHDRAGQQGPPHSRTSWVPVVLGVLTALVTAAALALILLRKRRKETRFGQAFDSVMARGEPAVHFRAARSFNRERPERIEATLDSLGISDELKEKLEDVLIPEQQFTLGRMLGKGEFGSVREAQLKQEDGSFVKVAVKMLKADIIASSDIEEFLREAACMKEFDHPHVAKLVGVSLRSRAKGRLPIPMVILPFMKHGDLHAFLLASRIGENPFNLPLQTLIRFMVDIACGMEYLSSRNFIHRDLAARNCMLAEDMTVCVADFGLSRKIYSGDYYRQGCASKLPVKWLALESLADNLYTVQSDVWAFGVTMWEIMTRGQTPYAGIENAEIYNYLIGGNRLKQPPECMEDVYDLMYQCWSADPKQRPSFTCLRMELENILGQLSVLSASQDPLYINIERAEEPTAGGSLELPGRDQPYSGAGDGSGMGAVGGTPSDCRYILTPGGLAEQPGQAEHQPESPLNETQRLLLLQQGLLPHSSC

| Compound | test | setting | remaining binding [%] |
| --- | --- | --- | --- |
| c1cnn2ncc(-c3ccnc(N4CCC45COC5)n3)c2c1 | binding | 1 µM | 73 |
| C[C@H](c1ccc(F)cc1)N(Cc1cccc(C(=O)O)c1)C(=O)c1cnc2ccccc2c1 | cell-free assay, competition with immobilised ligand | 1 µM | 100 |
| Nc1ncc2c(n1)-c1c([nH]c3ccc(C#CC4CC4)cc13)CCCC2 | binding, competition with immobilised ligand | 1 µM | 100 |
| CCN1CCN(Cc2ccc(C(=O)Nc3ccc(C)c(Oc4ccc5c(c4)CC(=O)N5)c3)cc2C(F)(F)F)CC1 | binding, competition with immobilised ligand | 1 µM | 100 |
| O=C(c1ccc(Nc2ncc(Cl)c(-c3ccc(Cl)s3)n2)cc1)N1CCC(N2CCCC2)CC1 | binding, competition with immobilised ligand | 1 µM | 57 |
| COc1cnc(Nc2cccc(S(N)(=O)=O)c2)nc1N1CCN(c2ccccc2)C(=O)C1 | binding, competition with immobilised ligand | 1 µM | 100 |
| CN(CCCC(F)(F)F)c1nccc(-c2cnn3ncccc23)n1 | binding | 1 µM | 93 |
| Cc1c(NC(=O)c2cc(C(N)=O)nc3cc(F)ccc23)c(C(F)(F)F)nn1Cc1ccc(C#N)cc1 | cell-free assay, competition with immobilised ligand | 1 µM | 81 |
| O=C(NCCCN1CCOCC1)c1ccc(Nc2ncc(Cl)c(-c3ccc(Cl)s3)n2)cc1 | binding, competition with immobilised ligand | 1 µM | 94 |
| COc1ccnn2ncc(-c3ccnc(N(C)C)n3)c12 | binding | 1 µM | 100 |
| C[C@@H](c1cccc(C#N)c1)n1cc(Cl)cc(C(N)=O)c1=N | cell-free assay, competition with immobilised ligand | 1 µM | 68 |
| C[C@H]1CCN(c2nccc(-c3cnn4ncccc34)n2)C1 | binding | 1 µM | 100 |
| Cc1cnc(Nc2ccc(C(=O)N3CCC(N4CCCC4)CC3)cc2)nc1-c1cc2ccccc2s1 | binding, competition with immobilised ligand | 1 µM | 58 |
| CNC(=O)c1ccc(Nc2ncc(C(F)(F)F)c(NCc3nccnc3N(C)S(C)(=O)=O)n2)cc1 | cell-free assay, competition with immobilised ligand | 0.1 µM | 100 |
| N[C@H]1CCN(c2nccc(-c3cnn4ncccc34)n2)C1 | binding | 1 µM | 88 |
| CNCc1ccccc1-c1csc([C@H](C)Nc2nc(C)nc3cc(OC)c(OC)cc23)c1 | cell-free assay, competition with immobilised ligand | 1 µM | 100 |
| c1cncc(-c2cccc(Nc3nccc(NC4CCCCC4)n3)c2)c1 | binding, competition with immobilised ligand | 10 µM | 9.3 |
| CN(C)c1nccc(-c2cnc3ncccn23)n1 | binding | 1 µM | 100 |
| CCc1ccccc1C(=O)Nc1n[nH]c2c(C)c(F)c(C3C(C#N)=C(C)N(C)C(C)=C3C#N)cc12 | cell-free assay, competition with immobilised ligand | 1 µM | 100 |
| CN(C)c1nccc(-c2cnn3ncccc23)n1 | binding | 1 µM | 75 |
| Cn1nc(C(=O)NCc2ccc(C(=O)O)cc2)cc1-c1ccc2[nH]ccc2c1 | cell-free assay, competition with immobilised ligand | 0.1 µM | 100 |
| O=C(NCC1CCOCC1)c1n[nH]cc1NC(=O)c1c(F)cccc1F | binding, competition with immobilised ligand | 1 µM | 99 |
